Bioassay records: PubChem BioAssay, several laboratories
The list is not random: actives were taken first. Their share in the collection is about 2.6%.
T cell modulator – T cell immune modulators affecting CD8 T cell-vesicle binding; 2C CD8+ T cell-vesicle binding, flow cytometry; stronger effect = lower value; AID 2052; 0.068% of 330,000 active; response (vesicle binding), % at 7 µM;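 active = response, share of CD8 T cells binding vesicles, and their 90th percentile fluorescence all below set limits, cut at about 80% in these data, passing the limit was not always enough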;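 note: values below 100% mean blocked vesicle binding to the CD8+ T cells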
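Material: 2C TCR transgenic mouse naive CD8+ T cells, MACS-purified. Also added: QL9-charged Drosophila Ld/ICAM-1/B7-1 vesicles. Timing: binding 1.5 h at 37 °C. Measured by: high-throughput flow cytometry with anti-B7-1 and anti-CD8 staining. Read-out: percent CD8+ FL2 mean versus row control. Controls: Unloaded micro-vesicles (low), QL9 vesicles with 0.7% DMSO (high).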
SKN-1 block – blocks SKN-1 activity in C. elegans; C. elegans VP596 Pgst-4::GFP/RFP ratio, acrylamide-induced, 24 h; inhibition, % at 21.8 µM; 0.49% of 360,000 active; AID 624304;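 active = interference check ratio from 0.5 to 1.5 plus GFP to RFP signal ratio inhibition reaching or exceeding a fixed threshold, cut at about 30% in these data, passing the limit was not always enough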
Rce1 inhib – blocks yeast Ras-converting enzyme | yeast membranes, quenched prenylated peptide cleavage fluorescence | calls only | 0.27% of 290,000 active;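 active = fall in fluorescence gain of 50% or more versus controls, with final raw signal at or below 3038400; inconclusive = same 50% fall but final raw signal above 3038400; inactive = fall in fluorescence gain under 50%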
Myeloid diff MLP – myeloid differentiation induction. ER-HoxA9 myeloid progenitors, lysozyme-GFP differentiation, flow cytometry. calls only at 10 µM. 1% of 360,000 active. AID 624256;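 active = normalized GFP-positive differentiation at or above the plate's own cutoff, the solvent-only control mean plus 3 SD; inconclusive = no clear call, values can overlap the other calls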;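 note: cells exposed to compound for four days before flow analysis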
GRK2 aptamer HTS – human GRK2 inhibition via aptamer displacement | 0.59% of 330,000 active | bead flow cytometry, FAM-aptamer displacement from GRK2 | inhibition of aptamer binding, % at 10 µM;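 active = inhibition of aptamer binding above 40%, roughly 3 SD of noise, on plates passing a quality check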;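 note: median bead fluorescence of bound FAM aptamer so fluorescent compounds give negative values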
Rin1-Abl PPI inh – inhibitors of human Rin1-Abl protein interaction. P00519+Q13671. 0.4% of 360,000 active. inhibition, % at 7.35 µM. AID 588664. TR-FRET Rin1/Abl binding, biochemical; in the data active = inhibition above about 5%, passing the limit was not always enough
Target sequence (P00519 whole entry, looked up): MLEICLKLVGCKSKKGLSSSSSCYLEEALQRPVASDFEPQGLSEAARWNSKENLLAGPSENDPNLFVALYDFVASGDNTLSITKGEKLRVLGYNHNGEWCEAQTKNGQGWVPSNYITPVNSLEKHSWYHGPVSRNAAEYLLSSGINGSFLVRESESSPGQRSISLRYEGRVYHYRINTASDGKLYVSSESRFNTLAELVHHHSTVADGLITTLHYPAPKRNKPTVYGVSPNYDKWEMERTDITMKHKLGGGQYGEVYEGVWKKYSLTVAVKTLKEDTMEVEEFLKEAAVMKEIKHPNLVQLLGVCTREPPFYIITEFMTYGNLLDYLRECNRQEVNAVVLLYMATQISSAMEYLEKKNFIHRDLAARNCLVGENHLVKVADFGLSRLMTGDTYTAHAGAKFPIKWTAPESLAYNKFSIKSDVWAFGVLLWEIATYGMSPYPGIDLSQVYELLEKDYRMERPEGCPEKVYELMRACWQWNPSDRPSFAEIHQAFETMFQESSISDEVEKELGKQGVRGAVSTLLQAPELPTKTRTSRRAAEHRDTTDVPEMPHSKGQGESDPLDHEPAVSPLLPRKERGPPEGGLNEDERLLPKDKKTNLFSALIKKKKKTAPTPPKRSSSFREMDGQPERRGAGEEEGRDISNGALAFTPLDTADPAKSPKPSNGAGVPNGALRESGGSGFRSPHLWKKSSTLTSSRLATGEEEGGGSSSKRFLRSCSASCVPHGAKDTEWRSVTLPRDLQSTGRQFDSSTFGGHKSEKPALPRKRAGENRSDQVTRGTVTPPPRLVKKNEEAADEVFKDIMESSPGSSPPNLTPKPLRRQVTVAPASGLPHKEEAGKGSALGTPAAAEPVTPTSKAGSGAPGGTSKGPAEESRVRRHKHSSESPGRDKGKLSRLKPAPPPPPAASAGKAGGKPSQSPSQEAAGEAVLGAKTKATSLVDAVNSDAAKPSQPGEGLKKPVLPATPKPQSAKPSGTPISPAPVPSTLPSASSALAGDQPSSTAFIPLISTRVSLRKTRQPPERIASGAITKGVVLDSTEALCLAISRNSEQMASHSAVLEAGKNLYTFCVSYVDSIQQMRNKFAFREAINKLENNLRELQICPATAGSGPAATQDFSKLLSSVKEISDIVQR
Target sequence (Q13671 whole entry, looked up): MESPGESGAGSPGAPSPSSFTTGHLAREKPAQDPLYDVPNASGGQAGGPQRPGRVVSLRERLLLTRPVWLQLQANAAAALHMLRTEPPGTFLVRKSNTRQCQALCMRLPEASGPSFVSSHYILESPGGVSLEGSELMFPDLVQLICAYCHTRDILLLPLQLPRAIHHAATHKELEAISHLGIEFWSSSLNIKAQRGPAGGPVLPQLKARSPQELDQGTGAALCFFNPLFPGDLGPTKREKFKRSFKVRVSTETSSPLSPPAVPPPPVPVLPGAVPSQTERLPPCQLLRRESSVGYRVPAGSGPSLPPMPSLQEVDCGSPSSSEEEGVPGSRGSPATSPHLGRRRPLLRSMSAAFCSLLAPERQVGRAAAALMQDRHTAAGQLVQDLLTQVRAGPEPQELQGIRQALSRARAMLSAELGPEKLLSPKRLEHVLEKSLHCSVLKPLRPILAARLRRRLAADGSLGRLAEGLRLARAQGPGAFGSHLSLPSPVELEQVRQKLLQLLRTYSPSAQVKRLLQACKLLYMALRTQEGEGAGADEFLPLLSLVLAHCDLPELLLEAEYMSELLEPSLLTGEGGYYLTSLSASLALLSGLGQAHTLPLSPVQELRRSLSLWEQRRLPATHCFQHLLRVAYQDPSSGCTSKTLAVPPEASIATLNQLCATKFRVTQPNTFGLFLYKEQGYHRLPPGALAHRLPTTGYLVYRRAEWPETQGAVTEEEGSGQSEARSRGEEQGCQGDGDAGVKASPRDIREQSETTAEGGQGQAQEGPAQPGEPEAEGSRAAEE
GRK2 inh confirm – confirmation of human GRK2 inhibitors displacing RNA aptamer; shares compounds with GRK2 aptamer HTS; bead-bound GRK2, FAM-aptamer displacement, flow cytometry; aptamer displacement, % at 10 µM; 4% of 2,000 active; AID 504451;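 active = aptamer displacement above 40%, near three times the noise of non-fluorescent compounds, on plates passing quality checks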;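 note: negative values mostly reflect intrinsic compound fluorescence rather than true enhancement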
Aptamer quench – counter-screen for GRK2 aptamer inhibitors: fluorescent aptamer quenchers. shares compounds with GRK2 aptamer HTS. Fluorescent RNA aptamer beads, quenching, flow cytometry; stronger effect = higher value. fluorescence change (kMESF span), kMESF (test concentration not listed). 110 tested, under 10 active;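 active = compounds whose bead fluorescence drops by more than 37 kMESF across the dose range, marking them as dye quenchers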
Aptamer quench SP – quenches fluorescent RNA aptamer, GRK2 hit artifact | shares compounds with GRK2 aptamer HTS | Carboxyfluorescein RNA aptamer on beads, flow cytometry quenching; stronger effect = lower value | fluorescence response (% of DMSO), % at 10 µM | 2,000 tested, under 10 active | AID 504580;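 active = compounds that quench the bead-bound fluorescent RNA probe, cutting fluorescence to under half of the solvent control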;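 note: counterscreen run without GRK2 so only probe quenching by compound is measured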
GRK2 confirm 2 – confirmation of human GRK2 inhibitors binding RNA aptamer site | bead-bound GRK2, FAM-aptamer displacement, flow cytometry | shares compounds with GRK2 aptamer HTS | 360 tested, under 10 active | inhibition of aptamer binding, % at 10 µM;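 active = inhibition of aptamer binding above 40%, about triple the noise seen with nonglowing compounds, on plates passing quality control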;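 note: negative values mostly come from compounds that fluoresce themselves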
FAM quench SP – quenches fluorescent RNA aptamer, GRK2 hit artifact; 360 tested, under 10 active; AID 588494; carboxyfluorescein RNA aptamer beads, flow cytometry quenching; stronger effect = lower value; fluorescence response vs DMSO, % at 10 µM; shares compounds with GRK2 aptamer HTS;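 active = response vs DMSO under 50%, meaning signal dropped by over half, treated as fluorescence quencher; inconclusive = no clear call, values can overlap the other calls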;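 note: labelled aptamer on streptavidin beads without GRK2 as a quench counter-screen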
Of the large screens only hits and unclear results are named; the others gave an inactive call (follow-up assays come after a bar, where shown).

Cc1cc(-c2nc(-c3ccncc3)no2)ccc1[N+](=O)[O-]	none | GRK2 inh confirm inactive | Aptamer quench SP inactive
CCc1c(C(=O)OCc2ccccc2)[nH]c(C)c1C	GRK2 aptamer HTS 93.0 (no result: Rce1 inhib) | GRK2 inh confirm inactive | Aptamer quench SP inactive
O=S(=O)(NC1CC(NS(=O)(=O)OCC(Cl)(Cl)Cl)C2CCCCC12)OCC(Cl)(Cl)Cl (centres undefined)	GRK2 aptamer HTS 74.0 | GRK2 inh confirm inactive | Aptamer quench SP inactive
NS(=O)(=O)c1ccc(CCNC(=O)c2ccccc2-c2ccccc2)cc1	GRK2 aptamer HTS 82 | GRK2 inh confirm inactive | Aptamer quench SP inactive
COc1cccc(-c2nnc(NC(=O)c3ccc(Cl)s3)o2)c1	GRK2 aptamer HTS 52 | GRK2 inh confirm inactive | Aptamer quench SP inactive
COc1ccc(S(=O)(=O)NCC(c2ccc(F)cc2)N2CCN(C)CC2)cc1 (centres undefined)	GRK2 aptamer HTS 76.0 | GRK2 inh confirm 46.3 | Aptamer quench inactive | Aptamer quench SP inactive
CC(=O)Nc1ccc(-c2ccnc3c2CC(C)(C(=O)Nc2cccc(C(C)=O)c2)O3)cc1 (centres undefined)	none (no result: T cell modulator, Rce1 inhib, GRK2 aptamer HTS)
COc1cc2cc(CCOC(=O)N3CCCCC3)oc(=O)c2cc1OC	GRK2 aptamer HTS 42 (no result: Rce1 inhib) | GRK2 inh confirm inactive | Aptamer quench SP inactive
Cc1cccc(NC(=O)CNC(=O)c2cccc(S(=O)(=O)NCc3cccs3)c2)c1C	none (no result: Rce1 inhib)
CC(Nc1nc(-c2cccc(Br)c2)cs1)c1nc2cc(Cl)c(N3CCCCC3)cc2n1CCOCCO (centres undefined)	none | GRK2 inh confirm inactive | Aptamer quench SP inactive
COc1cc(C)c(NC(=O)COc2cccc3c2OC(C)(C)C3)cc1OC	GRK2 aptamer HTS 41 (no result: Rce1 inhib) | GRK2 confirm 2 inactive | FAM quench SP inactive
Nc1ccc2nc(-c3ccc(-c4nc5ccc(N)cc5[nH]4)cc3)[nH]c2c1	GRK2 aptamer HTS 85.0 (no result: SKN-1 block, Myeloid diff MLP, Rin1-Abl PPI inh) | GRK2 inh confirm inactive | Aptamer quench SP inactive
O=C(/C=C/c1ccco1)Nc1ccccc1C(=O)O	GRK2 aptamer HTS 71 | GRK2 inh confirm inactive | Aptamer quench SP inactive
Cc1ccsc1C(=O)N1CCCC(CO)(Cc2ccccc2)C1 (centres undefined)	GRK2 aptamer HTS 45.0 | GRK2 confirm 2 inactive | FAM quench SP inactive
O=C(CSc1ccccc1)Nc1ccc(Cl)c(S(=O)(=O)N2CCOCC2)c1	none (no result: Rce1 inhib) | GRK2 inh confirm inactive | Aptamer quench SP inactive
CC(=O)Nc1ccc(NC(=O)COC(=O)C2c3ccccc3Oc3ccccc32)cc1	none (no result: T cell modulator, GRK2 aptamer HTS)
NNC(=O)c1nc[nH]c1C(=O)Nc1ccccc1[N+](=O)[O-]	none
C=CCc1cccc(C=Nc2c[nH]c(=O)[nH]c2=O)c1O	none
O=c1[nH]c(=O)n(C2C[C@H](O)[C@@H](CO)O2)cc1C(F)(F)F (some centres undefined)	none (no result: Rce1 inhib)
CN(CC(=O)Nc1ccc(Cl)cc1)CC(=O)N1CCc2ccccc21	none (no result: T cell modulator, Rce1 inhib, GRK2 aptamer HTS)
Cc1ccccc1NC(=O)Cc1nc(COC(=O)c2nccnc2N)cs1	none (no result: T cell modulator, Rce1 inhib, GRK2 aptamer HTS)
Cc1cnnn1-c1ccc(C(=O)CCl)cc1	GRK2 aptamer HTS 56.0 | GRK2 inh confirm inactive | Aptamer quench SP inactive
Cc1ccc(S(=O)(=O)N2CCN(C(=O)c3nn(C(C)C)c(=O)c4ccccc34)CC2)cc1C	none
CC(=O)N/C(=N/c1nc(C)cc(C)n1)Nc1cccc(C)c1C	none | GRK2 inh confirm inactive | Aptamer quench SP inactive
CCOc1ccc(NC(=O)CN(C)C(=O)c2cc(-c3ccco3)nc3ccccc23)cc1OCC	none (no result: T cell modulator, Rce1 inhib, GRK2 aptamer HTS) | GRK2 inh confirm inactive | Aptamer quench SP inactive
O=C(C1CCC(=O)N(C2CCCC2)C1)N1CCN(c2ccc(Cl)cc2)CC1 (centres undefined)	none
Cc1ccc(-n2c(C)cc3c2CC(C)(C)CC3=O)cc1C	none
Clc1cc(Cl)c2nc(N3CCCCC3)sc2c1	none
Cc1ccc2nc(/C(C#N)=C\c3ccc([N+](=O)[O-])o3)[nH]c2c1	Myeloid diff MLP inconclusive | GRK2 inh confirm inactive | Aptamer quench SP inactive
O=C(Nc1cccc(NC(=O)c2ccc(-c3ccc(Br)cc3)o2)c1)c1ccccc1	GRK2 aptamer HTS 90.0 | GRK2 inh confirm inactive | Aptamer quench SP inactive
CCCn1c2ccccc2c2cn[nH]c(=O)c21	none | GRK2 inh confirm inactive | Aptamer quench SP inactive
CC(C)(C)NC(=O)COC(=O)CCC(=O)c1ccc(F)cc1	GRK2 aptamer HTS 99.0 | GRK2 inh confirm inactive | Aptamer quench SP inactive
Oc1ccc(-c2nccc(-c3ccc(Br)cc3)n2)cc1	none | GRK2 inh confirm inactive | Aptamer quench SP inactive
O=C(COc1ccc(Cl)cc1)NNC(=O)c1ccc2c(=O)n3c(nc2c1)CCC3	none
COc1ccc(C)cc1NC(=O)CNC(=O)[C@@H]1Cc2ccccc2CN1	none
CCOc1ccc(NC(=O)CN(C)C(=O)c2cc(C)nc3ccccc23)cc1OCC	none (no result: Rce1 inhib)
Cc1ccc(N=C2C(=O)Nc3ccccc32)cc1	none
CCN(CC)CC#CCOC(c1ccccc1)c1ccccc1	GRK2 aptamer HTS 79.0 | GRK2 inh confirm inactive | Aptamer quench SP inactive
Cc1nonc1CN(C)C(=O)CC1C(=O)NCCN1Cc1cccc(C(F)(F)F)c1 (centres undefined)	none
COc1ccc(CC(=O)NNC(=O)COc2ccc(F)cc2)cc1S(=O)(=O)N1CCOCC1	GRK2 aptamer HTS 41 (no result: Rce1 inhib) | GRK2 inh confirm inactive | Aptamer quench SP inactive
COc1ccc(OC)c2nc(-c3ccc4c(c3)OCO4)ccc12	GRK2 aptamer HTS 42 | GRK2 confirm 2 inactive | FAM quench SP inactive
O=c1[nH]cnc2onc(-c3ccc(F)cc3)c12	none | GRK2 inh confirm inactive | Aptamer quench SP inactive
O=C(O)c1cccc(COc2ccccc2Cl)c1	none
NS(=O)(=O)c1ccc(CCNC(=O)c2ccccc2F)cc1	none
